Published values from different studies.
Organism: Enterococcus faecium

| SMILES | effect on | method | strain | time | quantity | result |
| --- | --- | --- | --- | --- | --- | --- |
| CC(=O)OCc1cccc(-n2c(/C=C/c3ccc(C#N)cc3)nc3ccccc3c2=O)c1 | microbial growth | broth dilution | NCTC7171 |  | MIC | > 128 µg/mL |
| O=C(O)COc1ccc(Oc2ccc(-c3noc(-c4ccc(O)cc4)n3)cc2)cc1 | microbial growth | broth dilution |  | 24 h | MIC | > 32 µg/mL |
| O=C(N[C@H](CO)[C@H](O)c1ccc([N+](=O)[O-])cc1)C(Cl)Cl | microbial growth | broth dilution | VRE |  | MIC | 3.9 µg/mL |
| O=c1c2cnccc2nc(/C=C/c2ccc(Cl)cc2)n1-c1cccc(O)c1 | microbial growth | broth dilution | NCTC7171 |  | MIC | > 128 µg/mL |
| CNC(=O)c1cc(Oc2ccc(NC(=O)Nc3ccc(Cl)c(C(F)(F)F)c3)cc2)ccn1 | microbial growth |  |  |  | MIC | > 100 µM |
| CC1CCN(CCCN2/C(=C/c3cc[n+](C)c4ccccc34)Sc3ccccc32)CC1.[I-] | microbial killing |  | ATCC700221 |  | MBC | 128 µg/mL |
| O=C(Nc1ccc2c(c1)OC(F)(F)O2)Nc1ccc(Cl)c(C(F)(F)F)c1 | microbial growth |  |  |  | MIC | 1 µM |
| CN(C)CCc1ccc(Oc2ccc(-c3noc(-c4ccc(O)cc4)n3)cc2)cc1 | microbial growth | broth dilution |  | 24 h | MIC | 4 µg/mL |
| Cc1cc(/C=C2\Sc3ccccc3N2CCCN2CCC(C)CC2)c2ccccc2[n+]1C.[I-] | microbial killing |  | ATCC700221 |  | MBC | > 64 µg/mL |
| O=C(O)CCc1ccc(Oc2ccc(-c3noc(-c4ccc(O)cc4)n3)cc2)cc1 | microbial growth | broth dilution |  | 24 h | MIC | > 32 µg/mL |
| O=C(O)c1cccc(-n2c(/C=C/c3ccc(F)c(Cl)c3)nc3ccccc3c2=O)c1 | microbial growth | broth dilution | NCTC7171 |  | MIC | > 128 µg/mL |
